Screening data (PubChem BioAssay)
Sampled rows, rich in hits. Any-hit rate of the full collection: about 3.7%.
NPY2 pot ag: potentiates or activates human NPY-Y2 receptor | P49146 | cells expressing NPY-Y2, potentiator/agonist read-out | activation, % at 3.6 µM | hit rate 0.45% among 220,000; in the data active means activation above about 27%;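 further: cells stimulated with NPY near EC25 plus isoproterenol at EC100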
Target sequence (P49146 whole entry, looked up): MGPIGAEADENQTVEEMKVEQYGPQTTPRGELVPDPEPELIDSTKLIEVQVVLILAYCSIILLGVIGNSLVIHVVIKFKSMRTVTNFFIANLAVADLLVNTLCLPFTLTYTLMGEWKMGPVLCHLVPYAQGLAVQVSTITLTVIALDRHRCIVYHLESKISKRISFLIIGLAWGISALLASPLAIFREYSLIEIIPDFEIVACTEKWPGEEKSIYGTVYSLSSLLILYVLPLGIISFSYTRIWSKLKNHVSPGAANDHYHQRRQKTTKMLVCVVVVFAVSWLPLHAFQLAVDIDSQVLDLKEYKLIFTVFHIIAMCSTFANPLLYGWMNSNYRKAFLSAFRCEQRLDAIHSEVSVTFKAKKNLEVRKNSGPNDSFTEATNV
Furin inh: human furin inhibition; purified furin, fluorogenic substrate cleavage; inhibition, % at 20 µM or 30 µM; hit rate 0.061% among 220,000; in the data active means inhibition above about 25%
NPY1 pot ag: potentiators or agonists of human neuropeptide Y receptor Y1; NPY-Y1 expressing cells, potentiator/agonist activation; hit rate 0.37% among 220,000; activation, % at 3.6 µM; AID 1304; in the data active means activation above about 33%, passing the limit was not always enough;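 further: cells stimulated with NPY at EC10 then isoproterenol at EC100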
Target sequence (P25929 whole entry, looked up): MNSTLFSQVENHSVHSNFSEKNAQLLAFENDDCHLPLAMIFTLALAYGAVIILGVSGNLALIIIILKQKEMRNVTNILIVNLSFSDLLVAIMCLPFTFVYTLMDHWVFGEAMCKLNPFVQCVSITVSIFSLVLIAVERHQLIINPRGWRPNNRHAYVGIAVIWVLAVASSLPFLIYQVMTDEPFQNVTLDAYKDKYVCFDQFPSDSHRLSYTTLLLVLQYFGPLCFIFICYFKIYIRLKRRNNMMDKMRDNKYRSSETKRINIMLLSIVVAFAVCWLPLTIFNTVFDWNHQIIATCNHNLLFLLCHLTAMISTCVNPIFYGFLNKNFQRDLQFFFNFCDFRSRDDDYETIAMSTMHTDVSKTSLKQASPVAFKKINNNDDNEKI
NPY-Y1 antag: NPY-Y1 (human) receptor antagonism. hit rate 1% among 200,000. HEK293-CNG Y1 cells, membrane potential fluorescence; NPY at EC95, then isoproterenol. inhibition, % at 3.6 µM. P25929;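 active means inhibition above the campaign mean inhibition of all tested compounds plus 3 SD, cut at about 20% in these data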
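Assay system: HEK293 Y1/CNG channel cell line; Doses: single compound dose of 3.6 µM, 0.4% DMSO; Timing: dye 3 h, compound 60 min room temperature, stimulation 45 min; Technique: Membrane-potential fluorescent dye readout; Measure: % inhibition of NPY effect.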
NPY-Y2 antag: blocks the human neuropeptide Y Y2 receptor; P49146; NPY-Y2 expressing cells, antagonist mode; inhibition, % at 2.7 µM; hit rate 0.99% among 140,000; AID 793
KCC2 mod: KCC2 (human) Cl- transport modulation. hit rate 2.2% among 190,000. KCC2 cells, thallium flux FluoZin-2 fluorescence. B-score of Tl+ flux slope (higher = more flux/activation; lower = inhibition) at 10 µM;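 active means thallium flux slope and its plate-corrected score both differing from the plate sample mean at a set confidence after two filtering rounds, in either direction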;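 further: slope of fluorescence scaled to starting intensity during 10 to 20 s after thallium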
NPY1 antag conf: human NPY-Y1 antagonism, confirmation; shares compounds with NPY-Y1 antag; HEK293-CNG NPY-Y1, membrane potential fluorescence, cAMP; NPY challenge against isoproterenol-raised cAMP; inhibition, % at 3.6 µM; hit rate 21% among 1,200; AID 1254; in the data active means inhibition above about 20%
NPY2 antag ctr: counter-screen for NPY-Y1 antagonists: human NPY-Y2 antagonism; shares compounds with NPY-Y1 antag; HEK293 NPY-Y2 CNG membrane potential fluorescence; cells given NPY, then isoproterenol; inhibition, % at 3.6 µM; hit rate 28% among 1,200
NPY-Y1 pot conf: human NPY-Y1 potentiation or agonism, confirmation. shares compounds with NPY1 pot ag. hit rate 20% among 280. activation, % at 3.6 µM. AID 1546. cell-based NPY-Y1 potentiator/agonist assay; in the data active means activation above about 45%;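 further: cells challenged with NPY at its EC10 plus isoproterenol stimulus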
NPY-Y2 counter: potentiates or activates NPY-Y2, counter-screen for NPY-Y1 hits | hit rate 20% among 280 | shares compounds with NPY1 pot ag | activation, % at 3.6 µM | HEK293-CNG cells, membrane-potential fluorescence (FLIPR), 1536-well; in the data active means activation above about 33%
NPY-Y1 agonist: counter-screen for NPY-Y1 potentiators: agonists of human NPY-Y1 | shares compounds with NPY1 pot ag | HEK293 Y1-CNGC, membrane potential fluorescence, agonist mode | activation, % at 3.6 µM | hit rate 50% among 280 | AID 1697;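 active means percent activation above the mean of DMSO-only control wells plus 3 SD of those wells, cut at about 18% in these data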;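 further: cells challenged with isoproterenol plus Ro 20-1724 with no NPY in test wells; Y1 agonism lowers isoproterenol-driven cAMP and reduces probe fluorescence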
NPY-Y2 ag: activates human NPY-Y2, counter-screen for NPY-Y1 hits; hit rate 67% among 280; HEK293 Y2-CNGC, membrane potential fluorescence, agonist mode; shares compounds with NPY1 pot ag; activation, % at 3.6 µM;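 active means activation above the solvent-only control wells' mean plus 3 SD, cut at about 11% in these data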;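 further: agonism lowers cAMP so well fluorescence drops in active wells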
CNGC counter: counter-screen for NPY-Y1 potentiators or agonists: CNG channel inhibitors; shares compounds with NPY1 pot ag; HEK293-CNG parental, isoproterenol cAMP, membrane potential fluorescence; inhibition, % at 3.6 µM; hit rate 42% among 280;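 active means inhibition above the mean of stimulated solvent-only control wells plus 3 SD, cut at about 22% in these data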
KCC2 secondary: confirmation of human KCC2 transport modulators | shares compounds with KCC2 mod | HEK293-KCC2, thallium flux, FluoZin2 fluorescence; hits give high values | hit rate 15% among 3,700 | normalised thallium flux (F/F0 slope) at 10 µM;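 active means thallium flux slope above the same plate's solvent-only control mean plus 3 SD; inconclusive means the two replicate wells disagree; inactive means no significant difference from solvent-only control wells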
KCC2 bumet counter: thallium flux persisting under bumetanide in KCC2 cells, counter-screen secondary assay. shares compounds with KCC2 mod. HEK293-KCC2 + bumetanide/ouabain, thallium flux FluoZin2; hits give high values. normalized thallium flux at 10 µM. hit rate 49% among 3,700;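 active means thallium entry rate above the same plate's blocked-transporter control wells by more than 3 SD; inconclusive means the two repeat wells disagree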;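 further: raw slope of fluorescence over initial fluorescence between 10 and 20 s after thallium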
KCC2 secondary2: KCC2 (human) modulation, second secondary assay | shares compounds with KCC2 mod | hit rate 23% among 3,700 | normalized thallium flux at 10 µM | HEK293-KCC2, thallium flux FluoZin2 fluorescence; actives lie on both sides; F/F0 rise rate, 10–20 s post-thallium;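 active means thallium flux slope more than 3 SD above or below the plate's solvent-only control mean, mostly below; inconclusive means the two repeat wells disagreed; inactive means no significant shift from solvent-only controls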
HEK counter1: counter-screen for KCC2 modulators: effect in parental HEK293 cells | thallium flux rate (normalised fluorescence) at 10 µM | hit rate 46% among 3,700 | AID 1716 | thallium flux FluoZin2, ouabain; baseline-ratio fluorescence slope, 10–20 s after thallium | shares compounds with KCC2 mod;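 active means thallium flux rate significantly above the same plate's solvent-only control wells, beyond their mean plus 3 SD; inconclusive means the two replicate wells gave conflicting results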
KCC2 retest ouab: modulates human KCC2 on retest with ouabain; hit rate 48% among 3,700; HEK293-KCC2, thallium flux FluoZin2 fluorescence; bidirectional: low = inhibitor, high = activator; raw Tl+ flux slope (below DMSO = inhibition, above = activation) at 10 µM; shares compounds with KCC2 mod; AID 1717;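 active means thallium flux slope beyond 3 SD from same-plate DMSO control mean in most replicates, usually higher, sometimes lower; inconclusive means repeat tests gave conflicting results; inactive means no significant difference from controls in most replicates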;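 further: slope of initial-normalized fluorescence between seconds 10 and 20 after thallium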
HEK counter2: acts in parental HEK cells, second KCC2 counter-screen; shares compounds with KCC2 mod; HEK293 parental, thallium flux FluoZin-2 fluorescence slope; thallium flux slope at 10 µM; hit rate 33% among 3,700;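 active means thallium flux slope above the same plate's solvent-control mean plus 3 SD in both duplicate wells; inconclusive means duplicate wells that disagreed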;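 further: run without ouabain in cells lacking the KCC2 cotransporter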
Of the large screens only hits and unclear results are named; the others gave an inactive call (follow-up assays come after a bar, where shown). Unless noted, no stated cut-off is given here; in the data, active means inhibition above about 17%; inactive means the rest.

OC(COc1cccc2ccccc12)CN1CCN(c2ccccc2)CC1 (configuration not stated)	NPY1 pot ag 54 (no result: NPY-Y1 antag, NPY-Y2 antag, KCC2 mod) | NPY-Y1 pot conf inactive | NPY-Y2 counter inactive | NPY-Y1 agonist 29 | NPY-Y2 ag 17 | CNGC counter inactive
COc1cccc(NC(=O)C(Sc2nnc(-c3ccncc3)n2-c2ccc(Cl)cc2)c2ccccc2)c1 (configuration not stated)	NPY1 pot ag 52 | NPY-Y1 pot conf 60 | NPY-Y2 counter 54 | NPY-Y1 agonist 63 | NPY-Y2 ag 40 | CNGC counter 60
COc1ccc(OC)c(S(=O)(=O)NC(C)(C)C)c1	none (no result: KCC2 mod)
Cc1ccc(S(=O)(=O)c2c(C)nn(-c3ccccc3)c2OC(=O)c2ccc(Br)o2)cc1	none
CCOC(=O)c1sc(NNC(=O)c2ccc(C)cc2)nc1C	none (no result: NPY-Y1 antag, NPY-Y2 antag)
COc1ccc(Cc2c(Cl)ncnc2Cl)cc1	none
O=C(NC(=S)NCc1ccc(F)cc1)c1ccccc1	NPY-Y1 antag 23, KCC2 mod 48 | NPY1 antag conf inactive | NPY2 antag ctr inactive | KCC2 secondary 0.027 | KCC2 bumet counter 0.053 | KCC2 secondary2 0.039 | HEK counter1 0.021 | KCC2 retest ouab 0.029 | HEK counter2 0.023
O=C(Nc1nnc(C2=COCCO2)o1)c1ccc(Cc2ccccc2)cc1	NPY-Y1 antag 22, KCC2 mod 7.3 (no result: NPY-Y2 antag) | NPY1 antag conf inactive | NPY2 antag ctr inactive | KCC2 secondary inactive | KCC2 bumet counter 0.019 | KCC2 secondary2 inactive | HEK counter1 0.016 | KCC2 retest ouab inconclusive | HEK counter2 0.019
COc1ccc(-c2nc(CN3CCCC(C(=O)NC4CCCC4)C3)c(C)o2)cc1 (configuration not stated)	NPY1 pot ag 59 (no result: KCC2 mod) | NPY-Y1 pot conf inactive | NPY-Y2 counter inactive | NPY-Y1 agonist inactive | NPY-Y2 ag inactive | CNGC counter inactive
O=C(CSCc1ccccc1)Nc1ccc(F)c(F)c1	none
O=C(Nc1ccccc1N1CCCCC1)c1ccc(Cl)c([N+](=O)[O-])c1	NPY1 pot ag 51 (no result: NPY-Y2 antag) | NPY-Y1 pot conf 45 | NPY-Y2 counter 39 | NPY-Y1 agonist 29 | NPY-Y2 ag 38 | CNGC counter 34
Cc1ccc(NC(=O)c2noc3c2CCCCC3)cc1C	NPY1 pot ag 49 | NPY-Y1 pot conf inactive | NPY-Y2 counter inactive | NPY-Y1 agonist inactive | NPY-Y2 ag inactive | CNGC counter inactive
Cc1cc(C)cc(NC(=O)c2oc3ccccc3c2COc2ccccc2)c1	NPY-Y1 antag 23, KCC2 mod -4.8 | NPY1 antag conf inactive | NPY2 antag ctr inactive | KCC2 secondary inactive | KCC2 bumet counter inactive | KCC2 secondary2 inactive | HEK counter1 inactive | KCC2 retest ouab inactive | HEK counter2 inactive
CCOc1ccc(/C=N/OCC(=O)NCc2ccc3c(c2)OCO3)cc1OC	none
CCC(=O)N(CCC(Cc1ccccc1)c1ccco1)Cc1ccco1 (configuration not stated)	NPY-Y1 antag 42, KCC2 mod -3.9 (no result: NPY-Y2 antag) | NPY1 antag conf inactive | NPY2 antag ctr inactive | KCC2 secondary inactive | KCC2 bumet counter 0.0026 | KCC2 secondary2 inactive | HEK counter1 0.0046 | KCC2 retest ouab 0.013 | HEK counter2 0.0069
CCOC(=O)C1(Cc2cccc(Cl)c2)CCCN(CCO)C1 (configuration not stated)	none (no result: NPY-Y2 antag, KCC2 mod)
CCCCNC(=O)CNC(=S)N(Cc1ccccc1F)C1CCCCC1	none (no result: NPY-Y2 antag)
O=C(CC(NC(=O)C(F)(F)F)c1ccccc1)Nc1nnc(CCc2ccccc2)s1 (configuration not stated)	none
CCCCC(=O)Nc1ccc(C(=O)Nc2ccc(S(=O)(=O)Nc3ccc(C)cc3)cc2)cc1	NPY1 pot ag 60 | NPY-Y1 pot conf inactive | NPY-Y2 counter inactive | NPY-Y1 agonist inactive | NPY-Y2 ag 16 | CNGC counter inactive
O=C(CCCN1C(=O)c2cccc3cccc(c23)C1=O)N1CCc2ccccc2C1	NPY-Y1 antag 23, KCC2 mod -4.1 | NPY1 antag conf inactive | NPY2 antag ctr inactive | KCC2 secondary inactive | KCC2 bumet counter inconclusive | KCC2 secondary2 0.024 | HEK counter1 0.0058 | KCC2 retest ouab 0.012 | HEK counter2 inactive
Cc1cc(C)c(OCC(=O)NCC2CCCO2)c(C)c1 (configuration not stated)	none (no result: NPY-Y2 antag)
O=C(N/N=C/C=C/c1ccc2c(c1)OCO2)C(O)c1ccccc1 (configuration not stated)	none (no result: NPY-Y1 antag, NPY-Y2 antag)
